Experimental data from ChEMBL document CHEMBL3271988, “Nitrogen analogues of 1,4-benzoquinones. Activities against the ascitic sarcoma 180 of mice” (J Med Chem, 1978).
Calls of active or inactive are those of the source. The calls are words filed in the database; no cut-off is given here.

Tests used:
[1] = tested on: Sarcoma-180; experiment: Antitumor activity against mouse Sarcoma 180 cells allografted in Swiss mouse assessed as survival time at 20 mg/kg, ip three doses were given at 24 hrs interval starting 24 hrs after allograft injection relative to control; format: functional; settings: route intraperitoneal
In short: (§1)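 Swiss mice inoculated ip with 10^6 ascitic sarcoma 180 cells. Compound given ip daily ×3 at 24-h intervals, starting 24 h after inoculation. Controls received isotonic saline on the same schedule; 6 mice per group. Mice alive at 60 days counted as 60 days in mean survival (±SD).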

[2] = tested on: Sarcoma-180; experiment: Antitumor activity against mouse Sarcoma 180 cells allografted in Swiss mouse at 20 mg/kg, ip three doses were given at 24 hrs interval starting 24 hrs after allograft injection relative to control; format: functional; settings: route intraperitoneal
In short: (§2)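 Swiss mice received 10^6 ascitic sarcoma 180 cells ip, then three ip doses 24 h apart starting at 24 h. Controls got isotonic salt solution on the same schedule. T/C% is mean survival time of treated over controls (6 mice per group).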

[3] = tested on: Sarcoma-180; experiment: Antitumor activity against mouse Sarcoma 180 cells allografted in Swiss mouse assessed as weight gain at 20 mg/kg, ip three doses were given at 24 hrs interval starting 24 hrs after allograft injection measured after 3 days relative to control; format: functional; settings: route intraperitoneal
In short: (§3)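 Ascitic sarcoma 180 model in Swiss mice: 10^6 cells ip, then three ip doses at 24-h intervals beginning 24 h later. Mice were weighed 1 day after cell injection and again 3 days later (24 h after the third dose). Percent weight gain of treated mice was compared with saline-treated controls on the same schedule.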

[4] = Half life of the compound in water at pH 7 at 25 degC by spectrophotometry; format: physicochemical
In short: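 Compound dissolved in absolute ethanol, then diluted into 0.01 M Tris buffer brought to pH 7 with HCl, 25 °C. Absorbance at λmax followed over hours or days; log absorbance vs time fitted by least squares, rate constant and half-time taken from the slope.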

[5] = Acute toxicity in single ip dosed Swiss mouse assessed as death up to 5 days; format: organism-based; settings: in vivo
In short: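 Male Swiss mice given one ip dose. LD50 taken as the single dose killing 50% of animals within 5 days.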

[6] = tested on: Sarcoma-180; experiment: Antitumor activity against mouse Sarcoma 180 cells allografted in Swiss mouse assessed as survival at 20 mg/kg, ip three doses were given at 24 hrs interval starting 24 hrs after allograft injection measured after 5 days; format: functional, organism-based; design: dose 20 mg/kg
In short: (§4)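 Swiss mice were injected ip with 10^6 ascitic sarcoma 180 cells. Three daily ip doses followed, the first 24 h after cell injection. The read-out was the number of mice surviving at 5 days, out of 6 treated.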

[7] = tested on: Sarcoma-180; experiment: Antitumor activity against mouse Sarcoma 180 cells allografted in Swiss mouse assessed as cure at 20 mg/kg, ip three doses were given at 24 hrs interval starting 24 hrs after allograft injection measured after 60 days; format: functional, organism-based; design: dose 20 mg/kg
In short: (§5)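 Swiss mice given 10^6 ascitic sarcoma 180 cells ip. Starting 24 h later, three ip doses were given 24 h apart. Controls got isotonic salt solution on the same schedule. A cure was a mouse alive with no evidence of cancer cells 60 days after cell injection, reported per 6 mice.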

[8] = Redox potential of the compound in alcohol-water solution; settings: buffer
[9] = tested on: Sarcoma-180; experiment: Antitumor activity against mouse Sarcoma 180 cells allografted in Swiss mouse assessed as survival time at 150 mg/kg, ip three doses were given at 24 hrs interval starting 24 hrs after allograft injection relative to control; format: functional; settings: route intraperitoneal; in short: as §1
[10] = tested on: Sarcoma-180; experiment: Antitumor activity against mouse Sarcoma 180 cells allografted in Swiss mouse at 150 mg/kg, ip three doses were given at 24 hrs interval starting 24 hrs after allograft injection relative to control; format: functional; settings: route intraperitoneal; in short: as §2
[11] = tested on: Sarcoma-180; experiment: Antitumor activity against mouse Sarcoma 180 cells allografted in Swiss mouse assessed as survival at 150 mg/kg, ip three doses were given at 24 hrs interval starting 24 hrs after allograft injection measured after 5 days; format: functional, organism-based; design: dose 150 mg/kg; in short: as §4
[12] = tested on: Sarcoma-180; experiment: Antitumor activity against mouse Sarcoma 180 cells allografted in Swiss mouse assessed as weight gain at 150 mg/kg, ip three doses were given at 24 hrs interval starting 24 hrs after allograft injection measured after 3 days relative to control; format: functional; settings: route intraperitoneal; in short: as §3
[13] = tested on: Sarcoma-180; experiment: Antitumor activity against mouse Sarcoma 180 cells allografted in Swiss mouse assessed as cure at 150 mg/kg, ip three doses were given at 24 hrs interval starting 24 hrs after allograft injection measured after 60 days; format: functional, organism-based; design: dose 150 mg/kg; in short: as §5
[14] = tested on: Sarcoma-180; experiment: Antitumor activity against mouse Sarcoma 180 cells allografted in Swiss mouse assessed as survival time at 6 mg/kg, ip three doses were given at 24 hrs interval starting 24 hrs after allograft injection relative to control; format: functional; settings: route intraperitoneal; in short: as §1
[15] = tested on: Sarcoma-180; experiment: Antitumor activity against mouse Sarcoma 180 cells allografted in Swiss mouse at 6 mg/kg, ip three doses were given at 24 hrs interval starting 24 hrs after allograft injection relative to control; format: functional; settings: route intraperitoneal; in short: as §2
[16] = tested on: Sarcoma-180; experiment: Antitumor activity against mouse Sarcoma 180 cells allografted in Swiss mouse assessed as weight gain at 6 mg/kg, ip three doses were given at 24 hrs interval starting 24 hrs after allograft injection measured after 3 days relative to control; format: functional; settings: route intraperitoneal; in short: as §3
[17] = tested on: Sarcoma-180; experiment: Antitumor activity against mouse Sarcoma 180 cells allografted in Swiss mouse assessed as survival at 6 mg/kg, ip three doses were given at 24 hrs interval starting 24 hrs after allograft injection measured after 5 days; format: functional, organism-based; design: dose 6 mg/kg; in short: as §4
[18] = tested on: Sarcoma-180; experiment: Antitumor activity against mouse Sarcoma 180 cells allografted in Swiss mouse assessed as cure at 6 mg/kg, ip three doses were given at 24 hrs interval starting 24 hrs after allograft injection measured after 60 days; format: functional, organism-based; design: dose 6 mg/kg; in short: as §5
[19] = tested on: Sarcoma-180; experiment: Antitumor activity against mouse Sarcoma 180 cells allografted in Swiss mouse at 30 mg/kg, ip three doses were given at 24 hrs interval starting 24 hrs after allograft injection relative to control; format: functional; settings: route intraperitoneal; in short: as §2
[20] = tested on: Sarcoma-180; experiment: Antitumor activity against mouse Sarcoma 180 cells allografted in Swiss mouse assessed as weight gain at 30 mg/kg, ip three doses were given at 24 hrs interval starting 24 hrs after allograft injection measured after 3 days relative to control; format: functional; settings: route intraperitoneal; in short: as §3
[21] = tested on: Sarcoma-180; experiment: Antitumor activity against mouse Sarcoma 180 cells allografted in Swiss mouse assessed as survival at 30 mg/kg, ip three doses were given at 24 hrs interval starting 24 hrs after allograft injection measured after 5 days; format: functional, organism-based; design: dose 30 mg/kg; in short: as §4
[22] = tested on: Sarcoma-180; experiment: Antitumor activity against mouse Sarcoma 180 cells allografted in Swiss mouse assessed as cure at 30 mg/kg, ip three doses were given at 24 hrs interval starting 24 hrs after allograft injection measured after 60 days; format: functional, organism-based; design: dose 30 mg/kg; in short: as §5
[23] = tested on: Sarcoma-180; experiment: Antitumor activity against mouse Sarcoma 180 cells allografted in Swiss mouse assessed as survival time at 30 mg/kg, ip three doses were given at 24 hrs interval starting 24 hrs after allograft injection relative to control; format: functional; settings: route intraperitoneal; in short: as §1
[24] = tested on: Sarcoma-180; experiment: Antitumor activity against mouse Sarcoma 180 cells allografted in Swiss mouse assessed as survival time at 15 mg/kg, ip three doses were given at 24 hrs interval starting 24 hrs after allograft injection relative to control; format: functional; settings: route intraperitoneal; in short: as §1
[25] = tested on: Sarcoma-180; experiment: Antitumor activity against mouse Sarcoma 180 cells allografted in Swiss mouse at 15 mg/kg, ip three doses were given at 24 hrs interval starting 24 hrs after allograft injection relative to control; format: functional; settings: route intraperitoneal; in short: as §2
[26] = tested on: Sarcoma-180; experiment: Antitumor activity against mouse Sarcoma 180 cells allografted in Swiss mouse assessed as survival at 15 mg/kg, ip three doses were given at 24 hrs interval starting 24 hrs after allograft injection measured after 5 days; format: functional, organism-based; design: dose 15 mg/kg; in short: as §4
[27] = tested on: Sarcoma-180; experiment: Antitumor activity against mouse Sarcoma 180 cells allografted in Swiss mouse assessed as weight gain at 15 mg/kg, ip three doses were given at 24 hrs interval starting 24 hrs after allograft injection measured after 3 days relative to control; format: functional; settings: route intraperitoneal; in short: as §3
[28] = tested on: Sarcoma-180; experiment: Antitumor activity against mouse Sarcoma 180 cells allografted in Swiss mouse assessed as survival time at 70 mg/kg, ip three doses were given at 24 hrs interval starting 24 hrs after allograft injection relative to control; format: functional; settings: route intraperitoneal; in short: as §1
[29] = tested on: Sarcoma-180; experiment: Antitumor activity against mouse Sarcoma 180 cells allografted in Swiss mouse at 70 mg/kg, ip three doses were given at 24 hrs interval starting 24 hrs after allograft injection relative to control; format: functional; settings: route intraperitoneal
In short: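 Swiss mice given 10^6 ascitic sarcoma 180 cells ip; three ip doses at 24-h intervals starting 24 h later; controls received isotonic salt solution on the same schedule. […] Cures = alive without cancer cells at 60 days.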

[30] = tested on: Sarcoma-180; experiment: Antitumor activity against mouse Sarcoma 180 cells allografted in Swiss mouse assessed as survival at 70 mg/kg, ip three doses were given at 24 hrs interval starting 24 hrs after allograft injection measured after 5 days; format: functional, organism-based; design: dose 70 mg/kg; in short: as §4
[31] = tested on: Sarcoma-180; experiment: Antitumor activity against mouse Sarcoma 180 cells allografted in Swiss mouse assessed as weight gain at 70 mg/kg, ip three doses were given at 24 hrs interval starting 24 hrs after allograft injection measured after 3 days relative to control; format: functional; settings: route intraperitoneal; in short: as §3
[32] = tested on: Sarcoma-180; experiment: Antitumor activity against mouse Sarcoma 180 cells allografted in Swiss mouse assessed as cure at 70 mg/kg, ip three doses were given at 24 hrs interval starting 24 hrs after allograft injection measured after 60 days; format: functional, organism-based; design: dose 70 mg/kg; in short: as §5
[33] = tested on: Sarcoma-180; experiment: Antitumor activity against mouse Sarcoma 180 cells allografted in Swiss mouse assessed as survival time at 10 mg/kg, ip three doses were given at 24 hrs interval starting 24 hrs after allograft injection relative to control; format: functional; settings: route intraperitoneal; in short: as §1
[34] = tested on: Sarcoma-180; experiment: Antitumor activity against mouse Sarcoma 180 cells allografted in Swiss mouse at 10 mg/kg, ip three doses were given at 24 hrs interval starting 24 hrs after allograft injection relative to control; format: functional; settings: route intraperitoneal; in short: as §2
[35] = tested on: Sarcoma-180; experiment: Antitumor activity against mouse Sarcoma 180 cells allografted in Swiss mouse assessed as weight gain at 10 mg/kg, ip three doses were given at 24 hrs interval starting 24 hrs after allograft injection measured after 3 days relative to control; format: functional; settings: route intraperitoneal; in short: as §3
[36] = tested on: Sarcoma-180; experiment: Antitumor activity against mouse Sarcoma 180 cells allografted in Swiss mouse assessed as survival at 10 mg/kg, ip three doses were given at 24 hrs interval starting 24 hrs after allograft injection measured after 5 days; format: functional, organism-based; design: dose 10 mg/kg; in short: as §4
[37] = tested on: Sarcoma-180; experiment: Antitumor activity against mouse Sarcoma 180 cells allografted in Swiss mouse assessed as cure at 10 mg/kg, ip three doses were given at 24 hrs interval starting 24 hrs after allograft injection measured after 60 days; format: functional, organism-based; design: dose 10 mg/kg; in short: as §5

With `CN(C)c1ccc(/N=C2/C=CC(=O)C(Cl)=C2)cc1` the Survival [1] was 33.3 days, the T/C [2] was 256% and the Activity [3] was 9%. The half-life [4] was 19.9 days, the LD50 at 120 h [5] was 100 mg/kg and the Activity [6] was “Active”. The Activity [7] was “inactive” and the Redox potential [8] was 0.658 V.
With `O=C1C=CC(=NO)C=C1` the Survival [9] was 17.8 days, the T/C [10] was 135% and the LD50 at 120 h [5] was 260 mg/kg. The Activity [11] was “Active”, the Activity [12] was -5.2% and the Activity [13] was “inactive”. For the same compound, the Redox potential [8] was 0.544 V.
With `CC1=C/C(=N\c2ccc(N(C)C)cc2)C=CC1=O` the Survival [14] was 18 days, the T/C [15] was 127% and the Activity [16] was -0.6%. For the same compound, the half-life [4] was 83.8 days, the LD50 at 120 h [5] was 27 mg/kg and the Activity [17] was “Active”. For the same compound, the Activity [18] was “inactive” and the Redox potential [8] was 0.604 V.
For `CN(C)c1ccc(N=C2C=CC(=O)C=C2)cc1`, the T/C [19] was 132%, the Activity [20] was -0.9% and the half-life [4] was 29.2 days. For the same compound, the LD50 at 120 h [5] was 80 mg/kg, the Activity [21] was “Active” and the Activity [22] was “inactive”. The Survival [23] was 19.2 days and the Redox potential [8] was 0.628 V.
With `O=C1C=CC(=Nc2ccc([O-])cc2)C=C1.[Na+]` the Survival [24] was 32.8 days, the T/C [25] was 214% and the LD50 at 120 h [5] was 50 mg/kg. The Activity [26] was “Active” and the Activity [27] was -2.2%.
`O=C1C=C/C(=N/O)C=C1Cl` gave a Survival [28] of 12.2 days, a T/C [29] of 130% and a half-life [4] of 13.1 days. The LD50 at 120 h [5] was 240 mg/kg, the Activity [30] was “Active” and the Activity [31] was 13.4%. For the same compound, the Activity [32] was “inactive” and the Redox potential [8] was 0.516 V.
`COC1=C/C(=N\c2ccc(N(C)C)cc2)C=CC1=O` gave a Survival [33] of 19.3 days, a T/C [34] of 181% and an Activity [35] of 1.9%. For the same compound, the LD50 at 120 h [5] was 25 mg/kg, the Activity [36] was “Active” and the Activity [37] was “inactive”. The Redox potential [8] was 0.561 V.
